Data taken from ChEMBL document CHEMBL1146374, “Clubbed triazoles: a novel approach to antitubercular drugs” (Eur J Med Chem, 2007).
Values after ≈ are worked out from the molar mass of the structure shown.

How the values were obtained:
Escherichia coli = assay: Antibacterial activity against Escherichia coli at 50 to 100 uM after 24 hrs by well diffusion method; assay type: functional
Outline: (§1)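 Agar well diffusion: nutrient agar plates with 10 mm wells cut by sterile cork borer; 24-h subcultured bacteria swabbed onto the plates from nutrient broth. Compounds were dissolved in chloroform and added to wells at […]. Gentamycin served as the standard antibiotic.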

Staphylococcus aureus = assay: Antibacterial activity against Staphylococcus aureus at 50 to 100 uM after 24 hrs by well diffusion method; assay type: functional; outline: as §1
[1] = system: Mycobacterium tuberculosis; assay: (§2) Antituberculosis activity against Mycobacterium tuberculosis H37Rv by Microplate Alamar Blue Assay; assay type: functional
Outline: (§3)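 MIC against M. tuberculosis H37Rv (ATCC 27294) in BACTEC 12B medium by broth microdilution (MABA). Primary actives were retested at lower concentrations. MIC is the lowest concentration giving a […] fluorescence reduction versus controls. Fluorescent compounds were run in the BACTEC 460 radiometric system. Rifampin was the reference.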

[2] = system: Mycobacterium tuberculosis; assay: Growth inhibition of Mycobacterium tuberculosis H37Rv at 6.25 ug/ml by Microplate Alamar Blue Assay; assay type: functional; conditions: read-out: GI
Outline: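 Primary single-concentration screen against M. tuberculosis H37Rv (ATCC 27294) in BACTEC 12B medium by MABA broth microdilution, read as % inhibition. Compounds that fluoresce were tested in the BACTEC 460 radiometric system. More than 95% inhibition was the activity cutoff.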

Salmonella typhi = assay: Antibacterial activity against Salmonella typhi at 50 to 100 uM after 24 hrs by well diffusion method; assay type: functional, Salmonella enterica subsp. enterica serovar Typhi
Outline: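 Agar well diffusion on nutrient agar plates; wells cut with a 10 mm sterile cork borer. Plates swabbed with 24-h subcultured bacteria from nutrient broth. Compounds dissolved in chloroform and added to wells at a range of concentrations. Gentamycin was the standard.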

[3] = system: Mycobacterium tuberculosis; assay: as §2; assay type: functional; outline: as §3; remark: listed apart in the source
Pseudomonas aeruginosa = assay: Antibacterial activity against Pseudomonas aeruginosa at 50 to 100 uM after 24 hrs by well diffusion method; assay type: functional; outline: as §1
[4] = Cytotoxicity against Vero-C1008 cells at 6.25 to 50 ug/ml; assay type: cell-based; conditions: chlorocebus sabaeus
Outline: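 Vero-C-1008 cells were exposed to compounds at several concentrations across 6.25–50 µg/ml. Cytotoxicity was read out by neutral red uptake.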

## O=C(O)CCNc1nc(Cc2nnc(SCC(=O)N/N=C\c3ccccc3)n2NC(=O)c2ccccc2)cs1
Escherichia coli
  zone of inhibition: 14 mm
Staphylococcus aureus
  zone of inhibition: 18 mm
[1]
  MIC: < 6.25 µg/mL
[2]
  inhibition of growth at 6.25 µg/mL: 98%
Salmonella typhi
  Inhibition: 12%
[3]
  MIC: 3.13 µM (≈ 1.77 µg/mL)
Pseudomonas aeruginosa
  zone of inhibition: 12 mm
[4]
  Activity: Non-toxic

## CC(=O)Nc1nc(Cc2nnc(S)n2N)cs1
Escherichia coli
  zone of inhibition: 15 mm
Staphylococcus aureus
  zone of inhibition: 18 mm
[1]
  MIC: < 6.25 µg/mL
[2]
  inhibition of growth at 6.25 µg/mL: 100%
Salmonella typhi
  Inhibition: 14%
[3]
  MIC: 6.25 µM (≈ 1.69 µg/mL)
Pseudomonas aeruginosa
  zone of inhibition: 16 mm
[4]
  Activity: Non-toxic

## NNC(=O)CSc1nnc(Cc2csc(NCCC(=O)O)n2)n1NC(=O)c1ccccc1
Escherichia coli
  zone of inhibition: 14 mm
Staphylococcus aureus
  zone of inhibition: 20 mm
[1]
  MIC: < 6.25 µg/mL
[2]
  inhibition of growth at 6.25 µg/mL: 96%
Salmonella typhi
  Inhibition: 12%
[3]
  MIC: 6.25 µM (≈ 2.98 µg/mL)
Pseudomonas aeruginosa
  zone of inhibition: 18 mm
[4]
  Activity: Non-toxic

## CC(=O)Nc1nc(Cc2nnc(SCC#N)n2NC(=O)c2ccccc2)cs1
Escherichia coli
  zone of inhibition: 20 mm
Staphylococcus aureus
  zone of inhibition: 22 mm
[1]
  MIC: < 6.25 µg/mL
[2]
  inhibition of growth at 6.25 µg/mL: 97%
Salmonella typhi
  Inhibition: 16%
[3]
  MIC: 6.25 µM (≈ 2.58 µg/mL)
Pseudomonas aeruginosa
  zone of inhibition: 22 mm
[4]
  Activity: Non-toxic

## O=C(CSc1nnc(Cc2csc(NC(=O)c3ccccc3)n2)n1NC(=O)c1ccccc1)N/N=C/c1ccccc1
Escherichia coli
  zone of inhibition: 30 mm
Staphylococcus aureus
  zone of inhibition: 32 mm
[1]
  MIC: < 6.25 µg/mL
[2]
  inhibition of growth at 6.25 µg/mL: 98%
Salmonella typhi
  Inhibition: 27%
[3]
  MIC: 0.39 µM (≈ 0.233 µg/mL)
Pseudomonas aeruginosa
  zone of inhibition: 30 mm
[4]
  Activity: Non-toxic

## N#CCSc1nnc(Cc2csc(NC(=O)c3ccccc3)n2)n1NC(=O)c1ccccc1
Escherichia coli
  zone of inhibition: 22 mm
Staphylococcus aureus
  zone of inhibition: 26 mm
[1]
  MIC: < 6.25 µg/mL
[2]
  inhibition of growth at 6.25 µg/mL: 100%
Salmonella typhi
  Inhibition: 18%
[3]
  MIC: 3.13 µM (≈ 1.49 µg/mL)
Pseudomonas aeruginosa
  zone of inhibition: 24 mm
[4]
  Activity: Non-toxic

## NNC(=O)CSc1nnc(Cc2csc(NC(=O)CCl)n2)n1NC(=O)c1ccccc1
Escherichia coli
  zone of inhibition: 12 mm
Staphylococcus aureus
  zone of inhibition: 16 mm
[1]
  MIC: < 6.25 µg/mL
[2]
  inhibition of growth at 6.25 µg/mL: 98%
Salmonella typhi
  Inhibition: 14%
[3]
  MIC: 3.13 µM (≈ 1.51 µg/mL)
Pseudomonas aeruginosa
  zone of inhibition: 16 mm
[4]
  Activity: Non-toxic
